This passage reports Kd results from BindingDB's records for doi:10.1016/j.bmcl.2005.08.013 (Kosan Biosciences, 2005).

The test has as its target Heat shock protein HSP 90-alpha (Homo sapiens, UniProt P07900). Description: Binding affinity for human heat shock protein 90 in scintillation proximity assay. The method, boiled down: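 Purified full-length human Hsp90 was used as the target protein. Binding was measured by scintillation proximity assay.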
For orientation: Scintillation proximity formats need no separation of bound from free tracer.

SMILES strings stand for the structures. pKd: −log10 of the molar value.

Regarding `CO[C@H]1C=CC=C(C)C(=O)Nc2cc(O)c(N=CCN(C)C)c(c2O)C[C@@H](C)C[C@H](OC)[C@H](O)[C@@H](C)/C=C(\C)[C@@H]1OC(=O)c1ccc[nH]1` [1H-Pyrrole-2-carboxylic acid (E)-(8R,10R,15S,20S)-19-(2-dimethylamino-ethylamino)-13-(S)-hydroxy-8,14-dimethoxy-4,12,16-trimethyl-10-(S)-methyl-3,20,22-trioxo-2-aza-bicyclo[16.3.1]docosa-1(21),4,6,10,18-pentaen-9-yl ester], the pKd was less than 4.00. In turn, `CO[C@H]1C=CC=C(C)C(=O)Nc2cc(O)c(N=CCN(C)C)c(c2O)C[C@@H](C)C[C@H](OC)[C@H](O)[C@@H](C)/C=C(\C)[C@@H]1OC(=O)c1cnc[nH]1` [3H-Imidazole-4-carboxylic acid (E)-(8R,10R,15S,20S)-19-(2-dimethylamino-ethylamino)-13-(S)-hydroxy-8,14-dimethoxy-4,12,16-trimethyl-10-(S)-methyl-3,20,22-trioxo-2-aza-bicyclo[16.3.1]docosa-1(21),4,6,10,18-pentaen-9-yl ester] had a pKd of less than 4.00. Take `CO[C@H]1C=CC=C(C)C(=O)Nc2cc(O)c(N=CCN(C)C)c(c2O)C[C@@H](C)C[C@H](OC)[C@H](O)[C@@H](C)/C=C(\C)[C@@H]1OC(=O)NCCN(C)C` [(2-Dimethylamino-ethyl)-carbamic acid (4E,6Z)-(13S,14S,17R,19S)-19-(2-dimethylamino-ethylamino)-13-(S)-hydroxy-8,14-dimethoxy-4,12,16-trimethyl-10-(R)-methyl-3,20,22-trioxo-2-aza-bicyclo[16.3.1]docosa-1(21),4,6,10,18-pentaen-9-yl ester]: the pKd was less than 4.00. With `CO[C@H]1C=CC=C(C)C(=O)Nc2cc(O)c(N=CCN(C)C)c(c2O)C[C@@H](C)C[C@H](OC)[C@H](O)[C@@H](C)/C=C(\C)[C@@H]1OC(=O)NCCO` [(2-Hydroxy-ethyl)-carbamic acid (4E,6Z)-(13S,14S,17R,19S)-19-(2-dimethylamino-ethylamino)-13-(S)-hydroxy-8,14-dimethoxy-4,12,16-trimethyl-10-(R)-methyl-3,20,22-trioxo-2-aza-bicyclo[16.3.1]docosa-1(21),4,6,10,18-pentaen-9-yl ester] the figure was less than 4.00; with `CO[C@H]1C=CC=C(C)C(=O)Nc2cc(O)c(N=CCN(C)C)c(c2O)C[C@@H](C)C[C@H](OC)[C@H](O)[C@@H](C)/C=C(\C)[C@@H]1OC(=O)NCC(N)=O` [Carbamoylmethyl-carbamic acid (4E,6Z)-(13S,14S,17R,19S)-19-(2-dimethylamino-ethylamino)-13-(S)-hydroxy-8,14-dimethoxy-4,12,16-trimethyl-10-(R)-methyl-3,20,22-trioxo-2-aza-bicyclo[16.3.1]docosa-1(21),4,6,10,18-pentaen-9-yl ester], less than 4.00; with `CONC(=O)O[C@H]1/C(C)=C/[C@H](C)[C@@H](O)[C@@H](OC)C[C@H](C)Cc2c(O)c(cc(O)c2N=CCN(C)C)NC(=O)C(C)=CC=C[C@@H]1OC` [Geldanamycin derivative], less than 4.00. Under `CO[C@H]1C=CC=C(C)C(=O)Nc2cc(O)c(N3CCC3)c(c2O)C=C(C)C[C@H](OC)[C@H](O)[C@@H](C)/C=C(\C)[C@@H]1OC(=O)NO` [Geldanamycin derivative] stands less than 4.00; under `CO[C@H]1C=CC=C(C)C(=O)Nc2cc(O)c(N=CCF)c(c2O)C[C@@H](C)C[C@H](OC)[C@H](O)[C@@H](C)/C=C(\C)[C@@H]1OC(=O)NO` [Geldanamycin derivative], less than 4.00; under `CO[C@H]1C=CC=C(C)C(=O)Nc2cc(O)c(N=CCN(C)C)c(c2O)C[C@@H](C)C[C@H](OC)[C@H](O)[C@@H](C)/C=C(\C)[C@@H]1OC(=O)NN` [Hydrazinecarboxylic acid (4E,6Z)-(13S,14S,17R,19S)-19-(2-dimethylamino-ethylamino)-13-(S)-hydroxy-8,14-dimethoxy-4,12,16-trimethyl-10-(R)-methyl-3,20,22-trioxo-2-aza-bicyclo[16.3.1]docosa-1(21),4,6,10,18-pentaen-9-yl ester], less than 4.00. For `CO[C@H]1C=CC=C(C)C(=O)Nc2cc(O)c(N=CCF)c(c2O)C[C@@H](C)C[C@H](OC)[C@H](O)[C@@H](C)/C=C(\C)[C@@H]1OC(=O)NN` [Hydrazinecarboxylic acid (4E,6Z)-(13S,14S,17R,19S)-19-(2-fluoro-ethylamino)-13-(S)-hydroxy-8,14-dimethoxy-4,12,16-trimethyl-10-(R)-methyl-3,20,22-trioxo-2-aza-bicyclo[16.3.1]docosa-1(21),4,6,10,18-pentaen-9-yl ester], the pKd is less than 4.00. `CO[C@H]1C=CC=C(C)C(=O)Nc2cc(O)c(N3CCC3)c(c2O)C=C(C)C[C@H](OC)[C@H](O)[C@@H](C)/C=C(\C)[C@@H]1OC(=O)NN` [Hydrazinecarboxylic acid (4E,6Z)-(13S,14S,17R,19S)-19-azetidin-1-yl-13-(S)-hydroxy-8,14-dimethoxy-4,12,16-trimethyl-10-(R)-methyl-3,20,22-trioxo-2-aza-bicyclo[16.3.1]docosa-1(21),4,6,10,18-pentaen-9-yl ester] had a pKd of less than 4.00. Under `CNC(=O)O[C@H]1/C(C)=C/[C@H](C)[C@@H](O)[C@@H](OC)C[C@H](C)Cc2c(O)c(cc(O)c2N=CCN(C)C)NC(=O)C(C)=CC=C[C@@H]1OC` [Methyl-carbamic acid (4E,6Z)-(13S,14S,17R,19S)-19-(2-dimethylamino-ethylamino)-13-(S)-hydroxy-8,14-dimethoxy-4,12,16-trimethyl-10-(R)-methyl-3,20,22-trioxo-2-aza-bicyclo[16.3.1]docosa-1(21),4,6,10,18-pentaen-9-yl ester] stands less than 4.00; under `CO[C@H]1C=CC=C(C)C(=O)Nc2cc(O)c(N=CCN(C)C)c(c2O)C[C@@H](C)C[C@H](OC)[C@H](O)[C@@H](C)/C=C(\C)[C@@H]1OC(=O)N(C)N` [N-Methyl-hydrazinecarboxylic acid (4E,6Z)-(13S,14S,17R,19S)-19-(2-dimethylamino-ethylamino)-13-(S)-hydroxy-8,14-dimethoxy-4,12,16-trimethyl-10-(R)-methyl-3,20,22-trioxo-2-aza-bicyclo[16.3.1]docosa-1(21),4,6,10,18-pentaen-9-yl ester], less than 4.00.

For orientation: pKd means −log10 of the Kd, conventionally taken in molar units. Read a high pKd as a low Kd.
